From ChEMBL document CHEMBL4138161, “Discovery of simplified sampangine derivatives as novel fungal biofilm inhibitors” (Eur J Med Chem, 2018)
≈ marks a conversion by molar mass, not a printed value. Calls of active or inactive are those of the source. The calls are words filed in the database; no cut-off is given here.

How the values were obtained:
Aspergillus fumigatus = assay: Antifungal activity against Aspergillus fumigatus 07544 after 24 hrs by spectrophotometric analysis; type: functional; conditions: Aspergillus fumigatus, 07544, 24 h
Summary of the method: (§1)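 Broth microdilution in RPMI 1640, inoculum 5×10^3 CFU/mL, compounds from 6.4 mg/mL DMSO stocks, 35 ℃ for 24 h. Growth read as OD600; MIC80 taken as lowest concentration giving 80% growth inhibition. Triplicate.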

Candida albicans [1] = assay: Antibiofilm activity against Candida albicans SC5314 assessed down regulation of ALS3 gene at 0.4 ug/ml after 1 hr by qRT-PCR analysis; type: functional, organism-based
Summary of the method: (§2)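 Biofilm grown in dishes with 0.4 µg/mL compound or DMSO control for 1 h; total RNA isolated and transcripts quantified by real-time RT-PCR. Normalized to 18S rRNA, expressed as fold change vs untreated SC5314. Mean ± SD of three independent experiments.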

Candida albicans [2] = assay: Antifungal activity against fluconazole-resistant Candida albicans isolate J38 clinical isolate after 24 hrs by spectrophotometric analysis; type: functional; conditions: isolate J38, 24 h
Summary of the method: (§3)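 Broth microdilution (MIC80) against fluconazole-resistant clinical C. albicans isolates from a Shanghai hospital. Strains were grown in YPD at 30 ℃. Compounds came from 6.4 mg/mL DMSO stocks and were tested over a concentration series on 5×10^3 CFU/mL inoculum in RPMI 1640 at 35 ℃ for 24 h. OD600 was read; MIC80 is the lowest concentration giving 80% growth inhibition. Done in triplicate.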

Candida parapsilosis = assay: Antifungal activity against Candida parapsilosis 22019 after 24 hrs by spectrophotometric analysis; type: functional; conditions: Lodderomyces parapsilosis, 22019, 24 h; summary of the method: as §1
Candida albicans [3] = assay: Antibiofilm activity against Candida albicans SC5314 assessed inhibition of yeast-to-hypha morphological transition at 0.5 ug/ml after 3 hrs; type: functional, organism-based
Summary of the method: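 Yeast-to-hypha transition in YPD with 10% (v/v) FBS across compound concentrations; cell morphology photographed after 3 h at 37°C.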

Cryptococcus neoformans = assay: Antifungal activity against Cryptococcus neoformans 32609 after 24 hrs by spectrophotometric analysis; type: functional; conditions: Cryptococcus neoformans, 32609, 24 h; summary of the method: as §1
Candida albicans [4] = assay: Antifungal activity against fluconazole-resistant Candida albicans clinical isolate 103 after 24 hrs by spectrophotometric analysis; type: functional; conditions: isolate 103, 24 h; summary of the method: as §3
Nannizzia gypsea = assay: Antifungal activity against Microsporum gypseum Cmccfmza after 24 hrs by spectrophotometric analysis; type: functional; summary of the method: as §1
Candida albicans [5] = assay: Antibiofilm activity against Candida albicans SC5314 assessed down regulation of EFG1 gene at 0.4 ug/ml after 1 hr by qRT-PCR analysis; type: functional, organism-based; summary of the method: as §2
Candida albicans [6] = assay: Antibiofilm activity against Candida albicans SC5314 assessed as disruption of biofilm formation at 0.8 ug/ml after 24 hrs by scanning electron microscopic analysis; type: functional, organism-based
Summary of the method: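 Biofilm SEM: cells adhered to poly-L-lysine-coated glass disks, 90 min static at 37°C; non-adherent cells removed, then grown in fresh RPMI 1640 with compound at 37°C for 24 h. Fixed in 2% glutaraldehyde in 0.15 M sodium cacodylate (pH 7.2) for 2 h, graded ethanol dehydration, dried 1 h, gold-coated and imaged by SEM.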

Candida albicans [7] = assay: Fungicidal activity against Candida albicans SC5314 assessed as reduction in colony forming units at 0.8 ug/ml after 48 hrs by time-kill assay; type: functional, organism-based
Summary of the method: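 Time-kill: overnight cells PBS-washed, resuspended in RPMI 1640 at 1×10^6 cells/mL with compound, shaken at 200 rpm at 30 ℃. At set time points, dilutions plated on YPD agar and colonies counted after 48 h at 30 ℃. Three independent runs.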

Candida albicans [8] = assay: Antibiofilm activity against Candida albicans SC5314 assessed down regulation of CEK1 gene at 0.4 ug/ml after 1 hr by qRT-PCR analysis; type: functional, organism-based; summary of the method: as §2
Caenorhabditis elegans = assay: Toxicity in Caenorhabditis elegans AU37 at 6.25 to 100 ug/ml after 2 days; type: organism-based; conditions: in vivo, 48 h
Summary of the method: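 Nematodes placed in medium containing a range of compound concentrations, held at 25 ℃ for 2 d, checked daily and photographed on day 2.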

Candida albicans [9] = assay: Antifungal activity against Candida albicans infected in Sprague-Dawley rat vaginal infection model assessed as reduction in vaginal fungal burden at 1 mg/kg, administered intravaginally on day 1 to day 3 post fungal inoculation measured on day 4; type: functional, organism-based
Summary of the method: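 Ovariectomized rats inoculated intravaginally with 0.1 mL of 1×10^7 CFU/mL C. albicans on days 10, 11 and 12 after surgery. Compound in saline with 1% DMSO (2, 4, 8 mg/mL) given intravaginally on days 1–3 post-inoculation. On day 4, 100 µL vaginal fluid plated on chloramphenicol SDA agar for CFU counts.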

Candida albicans [10] = assay: Antibiofilm activity against Candida albicans SC5314 assessed down regulation of EAP1 gene at 0.4 ug/ml after 1 hr by qRT-PCR analysis; type: functional, organism-based; summary of the method: as §2
Candida albicans [11] = assay: Antibiofilm activity against Candida albicans SC5314 cultured in Lee media assessed inhibition of yeast-to-hypha morphological transition after 3 hrs; type: functional, organism-based
Summary of the method: (§4)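 Hyphal induction in Lee's (pH 6.8), Spider, SLAD or RPMI 1640 medium with compound; morphology assessed by microscopy.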

Staphylococcus aureus = assay: Antibacterial activity against Staphylococcus aureus Mu50 after 24 hrs; type: functional; conditions: Mu50, 24 h
Candida albicans [12] = assay: Antibiofilm activity against Candida albicans SC5314 assessed down regulation of CYR1 gene at 0.4 ug/ml after 1 hr by qRT-PCR analysis; type: functional, organism-based; summary of the method: as §2
CAPAN-1 = assay: Cytotoxicity against human Capan1 cells assessed as cell growth inhibition after 48 hrs by CCK8 assay; type: cell-based; conditions: CAPAN-1, 48 h
Candida albicans [13] = assay: Antibiofilm activity against Candida albicans SC5314 assessed down regulation of CPH1 gene at 0.4 ug/ml after 1 hr by qRT-PCR analysis; type: functional, organism-based; summary of the method: as §2
Candida albicans [14] = assay: Antibiofilm activity against Candida albicans SC5314 cultured in RPMI 1640 media assessed inhibition of yeast-to-hypha morphological transition after 3 hrs; type: functional, organism-based; summary of the method: as §4
Nakaseomyces glabratus = assay: Antifungal activity against Candida glabrata 537 after 24 hrs by spectrophotometric analysis; type: functional; conditions: Nakaseomyces glabratus, 537, 24 h; summary of the method: as §1
Candida albicans [15] = assay: Antibiofilm activity against Candida albicans SC5314 assessed inhibition of yeast-to-hypha morphological transition at 0.25 ug/ml after 3 hrs; type: functional, organism-based
Summary of the method: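 Cells were induced to form hyphae in YPD with 10% (vol/vol) fetal bovine serum at 37°C for 3 h with compound. Cell morphology was then photographed. Strains were routinely grown beforehand in YPD at 30°C with shaking.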

Candida albicans [16] = assay: Antibiofilm activity against Candida albicans SC5314 assessed down regulation of UME6 gene at 0.4 ug/ml after 1 hr by qRT-PCR analysis; type: functional, organism-based; summary of the method: as §2
Candida albicans [17] = assay: Antibiofilm activity against Candida albicans SC5314 assessed down regulation of HGC1 gene at 0.4 ug/ml after 1 hr by qRT-PCR analysis; type: functional, organism-based; summary of the method: as §2
Candida albicans [18] = assay: Antifungal activity against fluconazole-resistant Candida albicans clinical isolate 1010 after 24 hrs by spectrophotometric analysis; type: functional; conditions: isolate 1010, 24 h; summary of the method: as §3
Candida albicans [19] = assay: Antifungal activity against Candida albicans SC5314 after 48 hrs by spectrophotometric analysis; type: functional; conditions: SC5314, 48 h
Candida albicans [20] = assay: Antifungal activity against Candida albicans SC5314 after 24 hrs by spectrophotometric analysis; type: functional; conditions: SC5314, 24 h; summary of the method: as §1
Candida albicans [21] = assay: Antifungal activity against fluconazole-resistant Candida albicans isolate Chang7 clinical isolate after 24 hrs by spectrophotometric analysis; type: functional; conditions: isolate Chang7, 24 h; summary of the method: as §3

## CCCc1ccnc2c1C(=O)c1sc([N+](=O)[O-])cc1C2=O
Aspergillus fumigatus
  MIC80: 4 µg/mL (≈ 13.2 µM)
Candida albicans [1]
  Activity: Active
Candida albicans [2]
  MIC80: 1 µg/mL (≈ 3.31 µM)
Candida parapsilosis
  MIC80: 0.5 µg/mL (≈ 1.65 µM)
Candida albicans [3]
  Activity: Active
Cryptococcus neoformans
  MIC80: 1 µg/mL (≈ 3.31 µM)
Candida albicans [4]
  MIC80: 0.5 µg/mL (≈ 1.65 µM)
Nannizzia gypsea
  MIC80: 2 µg/mL (≈ 6.62 µM)
Candida albicans [5]
  Activity: Active
Candida albicans [6]
  Activity: Active
Candida albicans [7]
  Activity: Active
Candida albicans [8]
  Activity: Active
Caenorhabditis elegans
  Activity: Non-Toxic
Candida albicans [9]
  Activity: Active
Candida albicans [10]
  Activity: Active
Candida albicans [11]
  Activity: Dose-dependent effect
Staphylococcus aureus
  MIC80: > 128 µg/mL
Candida albicans [12]
  Activity: Active
CAPAN-1
  IC50: > 100 µM
Candida albicans [13]
  Activity: Active
Candida albicans [14]
  Activity: Dose-dependent effect
Nakaseomyces glabratus
  MIC80: 2 µg/mL (≈ 6.62 µM)
Candida albicans [15]
  Activity: Active
Candida albicans [16]
  Activity: Active
Candida albicans [17]
  Activity: Active
Candida albicans [18]
  MIC80: 0.5 µg/mL (≈ 1.65 µM)
Candida albicans [19]
  MIC80: 0.5 µg/mL (≈ 1.65 µM)
Candida albicans [20]
  MIC80: 0.5 µg/mL (≈ 1.65 µM)
Candida albicans [21]
  MIC80: 1 µg/mL (≈ 3.31 µM)

## CCc1ccnc2c1C(=O)c1sc([N+](=O)[O-])cc1C2=O
Aspergillus fumigatus
  MIC80: 4 µg/mL (≈ 13.9 µM)
Candida albicans [1]
  Activity: Active
Candida albicans [2]
  MIC80: 0.25 µg/mL (≈ 0.867 µM)
Candida parapsilosis
  MIC80: 1 µg/mL (≈ 3.47 µM)
Candida albicans [3]
  Activity: Active
Cryptococcus neoformans
  MIC80: 1 µg/mL (≈ 3.47 µM)
Candida albicans [4]
  MIC80: 0.25 µg/mL (≈ 0.867 µM)
Nannizzia gypsea
  MIC80: 2 µg/mL (≈ 6.94 µM)
Candida albicans [5]
  Activity: Active
Candida albicans [6]
  Activity: Active
Candida albicans [7]
  Activity: Active
Candida albicans [8]
  Activity: Active
Caenorhabditis elegans
  Activity: Non-Toxic
Candida albicans [9]
  Activity: Active
Candida albicans [10]
  Activity: Active
Candida albicans [11]
  Activity: Dose-dependent effect
Staphylococcus aureus
  MIC80: > 128 µg/mL
Candida albicans [12]
  Activity: Active
CAPAN-1
  IC50: > 100 µM
Candida albicans [13]
  Activity: Active
Candida albicans [14]
  Activity: Dose-dependent effect
Nakaseomyces glabratus
  MIC80: 2 µg/mL (≈ 6.94 µM)
Candida albicans [15]
  Activity: Active
Candida albicans [16]
  Activity: Active
Candida albicans [17]
  Activity: Active
Candida albicans [18]
  MIC80: 0.25 µg/mL (≈ 0.867 µM)
Candida albicans [19]
  MIC80: 0.25 µg/mL (≈ 0.867 µM)
Candida albicans [20]
  MIC80: 0.5 µg/mL (≈ 1.73 µM)
Candida albicans [21]
  MIC80: 0.25 µg/mL (≈ 0.867 µM)
